Experiments:
Class I HDAC = experiment: HDAC activity assay, class I substrate, bovine heart tissue lysate; type: biochemical; conditions: 2 hours treatment
Outline: (§1)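 Bovine heart lysate prepared in PBS pH 7.4 with 0.5% Triton X-100, 300 mM NaCl and protease/phosphatase inhibitors, then clarified; 30 µg protein/well in PBS. Test compound at semi-log increasing concentrations for 2 h, then class-specific AMC-acyl-lysine substrate (1 mM DMSO stock) for 2 h at 37 °C.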

recombinant HDAC1 = recombinant HDAC1 (Homo sapiens, UniProt Q13547); experiment: Recombinant HDAC activity assay; type: biochemical; conditions: for % HDAC activity, Class I HDACs, 1: recombinant protein incubated with 50 µM compound, 2 hrs
Chain of recombinant HDAC1 (Q13547 whole entry): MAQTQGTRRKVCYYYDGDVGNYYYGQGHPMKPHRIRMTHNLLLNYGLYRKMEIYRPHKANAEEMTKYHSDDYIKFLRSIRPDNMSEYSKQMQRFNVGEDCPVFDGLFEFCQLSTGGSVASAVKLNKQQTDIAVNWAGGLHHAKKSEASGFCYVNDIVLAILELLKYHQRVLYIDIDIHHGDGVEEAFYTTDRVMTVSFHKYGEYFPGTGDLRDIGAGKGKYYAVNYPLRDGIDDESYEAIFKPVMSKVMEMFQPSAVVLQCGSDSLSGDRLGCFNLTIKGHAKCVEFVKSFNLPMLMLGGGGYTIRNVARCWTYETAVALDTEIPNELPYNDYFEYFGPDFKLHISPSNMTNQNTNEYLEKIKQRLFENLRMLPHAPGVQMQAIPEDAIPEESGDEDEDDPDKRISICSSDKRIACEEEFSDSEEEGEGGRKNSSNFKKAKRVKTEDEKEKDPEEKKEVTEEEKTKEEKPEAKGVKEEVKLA

recombinant HDAC2 = recombinant HDAC2 (Homo sapiens, UniProt Q92769); experiment: Recombinant HDAC activity assay; type: biochemical; conditions: recombinant protein incubated with 50 µM compound, 2 hrs
Chain of recombinant HDAC2 (Q92769 whole entry): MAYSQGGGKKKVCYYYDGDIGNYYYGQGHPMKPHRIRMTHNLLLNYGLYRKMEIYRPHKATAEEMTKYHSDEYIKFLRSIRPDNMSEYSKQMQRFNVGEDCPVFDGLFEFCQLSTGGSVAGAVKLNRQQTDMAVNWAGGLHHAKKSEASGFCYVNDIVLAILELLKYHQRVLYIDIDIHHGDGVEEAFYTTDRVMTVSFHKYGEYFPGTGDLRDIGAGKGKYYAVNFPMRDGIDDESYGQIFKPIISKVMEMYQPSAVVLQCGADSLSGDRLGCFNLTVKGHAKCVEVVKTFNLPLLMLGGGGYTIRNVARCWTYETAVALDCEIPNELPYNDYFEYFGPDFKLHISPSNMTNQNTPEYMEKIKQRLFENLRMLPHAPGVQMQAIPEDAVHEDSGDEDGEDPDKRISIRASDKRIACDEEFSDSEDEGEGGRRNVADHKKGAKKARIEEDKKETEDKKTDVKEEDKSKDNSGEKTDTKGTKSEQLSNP

recombinant HDAC3 = recombinant HDAC3 (Homo sapiens, UniProt O15379); experiment: Recombinant HDAC activity assay; type: biochemical; conditions: for % HDAC activity, Class I HDACs, 3: recombinant protein incubated with 50 µM compound, 2 hrs
Chain of recombinant HDAC3 (O15379 whole entry): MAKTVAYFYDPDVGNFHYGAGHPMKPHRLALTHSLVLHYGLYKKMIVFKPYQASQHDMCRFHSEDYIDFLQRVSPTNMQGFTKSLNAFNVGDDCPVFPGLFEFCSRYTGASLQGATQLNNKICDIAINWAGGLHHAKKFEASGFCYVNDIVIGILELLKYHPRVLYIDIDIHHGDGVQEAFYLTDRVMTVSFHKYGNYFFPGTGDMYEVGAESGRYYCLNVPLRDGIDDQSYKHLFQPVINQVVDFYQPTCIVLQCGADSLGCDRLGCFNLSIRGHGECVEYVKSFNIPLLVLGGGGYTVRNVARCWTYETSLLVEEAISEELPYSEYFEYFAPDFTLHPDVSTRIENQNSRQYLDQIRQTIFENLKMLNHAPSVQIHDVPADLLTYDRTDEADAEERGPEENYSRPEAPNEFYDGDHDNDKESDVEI
Chain of recombinant HDAC3 (Q9Y618 395-489 partner limits assumed): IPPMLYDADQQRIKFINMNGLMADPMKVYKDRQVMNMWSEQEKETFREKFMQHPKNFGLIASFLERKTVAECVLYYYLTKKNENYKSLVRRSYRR

recombinant HDAC8 = target: T1, recombinant HDAC8 (Homo sapiens, UniProt Q9BY41); experiment: Recombinant HDAC activity assay; type: biochemical; conditions: for % HDAC activity, Class I HDACs, 8: recombinant protein incubated with 50 µM compound, 2 hrs
T1 sequence (Q9BY41 1-377): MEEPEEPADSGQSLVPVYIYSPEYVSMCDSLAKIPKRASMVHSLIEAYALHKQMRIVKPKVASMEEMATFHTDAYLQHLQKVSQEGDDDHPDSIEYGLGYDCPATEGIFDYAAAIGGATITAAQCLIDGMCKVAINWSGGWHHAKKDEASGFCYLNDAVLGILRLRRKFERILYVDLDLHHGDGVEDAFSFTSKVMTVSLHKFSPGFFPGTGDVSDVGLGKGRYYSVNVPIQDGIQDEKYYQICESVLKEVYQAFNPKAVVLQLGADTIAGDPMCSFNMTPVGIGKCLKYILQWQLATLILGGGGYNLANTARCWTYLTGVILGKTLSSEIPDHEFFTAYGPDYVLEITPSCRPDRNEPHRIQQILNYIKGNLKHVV

recombinant HDAC7 = target: T2, recombinant HDAC7 (Homo sapiens, UniProt Q8WUI4); experiment: Recombinant HDAC activity assay; type: biochemical; conditions: recombinant protein incubated with 50 µM compound, 2 hrs
T2 sequence (Q8WUI4 1-952): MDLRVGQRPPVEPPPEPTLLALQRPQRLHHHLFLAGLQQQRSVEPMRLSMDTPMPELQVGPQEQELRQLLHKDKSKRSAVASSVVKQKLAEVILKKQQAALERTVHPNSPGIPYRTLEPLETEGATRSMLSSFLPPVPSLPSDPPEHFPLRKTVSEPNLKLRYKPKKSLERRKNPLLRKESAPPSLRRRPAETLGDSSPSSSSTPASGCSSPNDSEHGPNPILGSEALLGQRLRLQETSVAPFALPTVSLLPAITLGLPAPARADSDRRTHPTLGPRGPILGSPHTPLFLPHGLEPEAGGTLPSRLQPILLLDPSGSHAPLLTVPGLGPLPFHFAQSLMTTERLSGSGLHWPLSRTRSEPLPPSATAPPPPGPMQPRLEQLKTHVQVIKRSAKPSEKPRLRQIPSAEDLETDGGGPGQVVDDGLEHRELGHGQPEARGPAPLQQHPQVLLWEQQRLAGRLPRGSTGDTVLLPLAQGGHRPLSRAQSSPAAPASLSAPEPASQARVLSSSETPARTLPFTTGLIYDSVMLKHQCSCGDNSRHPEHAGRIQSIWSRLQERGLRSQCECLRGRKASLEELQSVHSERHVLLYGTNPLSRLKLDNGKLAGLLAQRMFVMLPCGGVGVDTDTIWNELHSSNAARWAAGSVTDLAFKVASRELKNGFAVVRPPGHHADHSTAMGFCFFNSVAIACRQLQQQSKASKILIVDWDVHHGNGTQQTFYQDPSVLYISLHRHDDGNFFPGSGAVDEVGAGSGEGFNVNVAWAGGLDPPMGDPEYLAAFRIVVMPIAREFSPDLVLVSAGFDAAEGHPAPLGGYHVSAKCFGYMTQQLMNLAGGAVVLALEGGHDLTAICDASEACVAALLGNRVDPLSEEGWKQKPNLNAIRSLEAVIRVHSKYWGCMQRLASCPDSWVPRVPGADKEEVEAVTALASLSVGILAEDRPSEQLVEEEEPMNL

recombinant HDAC4 = recombinant HDAC4 (Homo sapiens, UniProt P56524); experiment: Recombinant HDAC activity assay; type: biochemical
Chain of recombinant HDAC4 (P56524 whole entry): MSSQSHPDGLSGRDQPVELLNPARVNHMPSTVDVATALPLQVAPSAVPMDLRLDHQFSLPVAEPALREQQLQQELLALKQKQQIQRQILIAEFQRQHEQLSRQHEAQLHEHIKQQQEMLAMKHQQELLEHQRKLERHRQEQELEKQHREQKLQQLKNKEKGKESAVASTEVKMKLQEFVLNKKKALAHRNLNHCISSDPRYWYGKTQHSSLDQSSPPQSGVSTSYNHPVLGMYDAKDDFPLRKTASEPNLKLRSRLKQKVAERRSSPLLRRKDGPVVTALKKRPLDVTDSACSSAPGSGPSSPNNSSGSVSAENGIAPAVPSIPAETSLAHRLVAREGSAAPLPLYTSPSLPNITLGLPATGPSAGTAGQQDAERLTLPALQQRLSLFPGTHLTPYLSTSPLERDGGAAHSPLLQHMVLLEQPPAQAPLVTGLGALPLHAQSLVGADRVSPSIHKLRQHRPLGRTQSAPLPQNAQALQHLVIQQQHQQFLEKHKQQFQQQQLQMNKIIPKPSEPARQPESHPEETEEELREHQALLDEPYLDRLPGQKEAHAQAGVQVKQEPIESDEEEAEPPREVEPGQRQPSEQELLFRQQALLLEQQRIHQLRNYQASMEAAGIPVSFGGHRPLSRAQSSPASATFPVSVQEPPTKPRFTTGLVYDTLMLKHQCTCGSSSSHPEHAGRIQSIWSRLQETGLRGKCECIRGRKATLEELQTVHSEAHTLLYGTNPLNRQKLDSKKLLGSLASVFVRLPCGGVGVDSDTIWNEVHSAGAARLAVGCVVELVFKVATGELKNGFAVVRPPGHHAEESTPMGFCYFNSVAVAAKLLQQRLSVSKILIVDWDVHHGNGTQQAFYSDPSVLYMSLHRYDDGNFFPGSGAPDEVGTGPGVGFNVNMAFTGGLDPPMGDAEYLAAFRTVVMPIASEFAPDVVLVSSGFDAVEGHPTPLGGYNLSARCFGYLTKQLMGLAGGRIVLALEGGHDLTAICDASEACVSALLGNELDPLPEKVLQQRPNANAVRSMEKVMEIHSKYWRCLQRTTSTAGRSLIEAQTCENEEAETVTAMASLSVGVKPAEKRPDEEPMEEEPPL

recombinant HDAC5 = recombinant HDAC5 (Homo sapiens, UniProt Q9UQL6); experiment: Recombinant HDAC activity assay; type: biochemical
Chain of recombinant HDAC5 (Q9UQL6 whole entry): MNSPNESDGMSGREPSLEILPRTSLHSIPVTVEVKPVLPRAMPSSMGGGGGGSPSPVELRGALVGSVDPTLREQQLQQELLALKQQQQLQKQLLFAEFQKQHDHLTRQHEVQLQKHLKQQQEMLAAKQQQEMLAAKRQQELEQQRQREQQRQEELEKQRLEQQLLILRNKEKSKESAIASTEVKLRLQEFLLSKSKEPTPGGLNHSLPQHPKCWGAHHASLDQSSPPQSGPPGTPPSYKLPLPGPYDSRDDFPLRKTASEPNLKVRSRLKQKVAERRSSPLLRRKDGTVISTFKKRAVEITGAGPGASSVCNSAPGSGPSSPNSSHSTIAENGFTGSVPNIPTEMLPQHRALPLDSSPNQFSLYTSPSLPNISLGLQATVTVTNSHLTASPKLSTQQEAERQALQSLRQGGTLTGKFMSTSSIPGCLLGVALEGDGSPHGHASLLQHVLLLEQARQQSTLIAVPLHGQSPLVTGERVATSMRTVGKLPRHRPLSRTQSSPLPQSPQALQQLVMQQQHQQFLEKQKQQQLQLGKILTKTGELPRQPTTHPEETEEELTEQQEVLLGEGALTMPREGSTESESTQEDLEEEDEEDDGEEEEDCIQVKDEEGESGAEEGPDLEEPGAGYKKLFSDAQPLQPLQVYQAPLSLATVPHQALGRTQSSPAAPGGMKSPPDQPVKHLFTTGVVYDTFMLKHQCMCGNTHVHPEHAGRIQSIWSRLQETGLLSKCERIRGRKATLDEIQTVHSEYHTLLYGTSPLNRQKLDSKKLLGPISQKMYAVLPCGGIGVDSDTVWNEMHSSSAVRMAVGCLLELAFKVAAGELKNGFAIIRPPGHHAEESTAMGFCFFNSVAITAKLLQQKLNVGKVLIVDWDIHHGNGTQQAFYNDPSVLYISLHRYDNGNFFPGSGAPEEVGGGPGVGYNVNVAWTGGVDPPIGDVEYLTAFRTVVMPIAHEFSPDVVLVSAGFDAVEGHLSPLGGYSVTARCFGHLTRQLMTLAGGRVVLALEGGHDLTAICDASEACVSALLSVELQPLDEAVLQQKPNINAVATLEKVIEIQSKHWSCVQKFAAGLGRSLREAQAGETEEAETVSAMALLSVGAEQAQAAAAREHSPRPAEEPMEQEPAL

recombinant HDAC9 = recombinant HDAC9 (Homo sapiens, UniProt Q9UKV0); experiment: Recombinant HDAC activity assay; type: biochemical
Chain of recombinant HDAC9 (Q9UKV0 whole entry): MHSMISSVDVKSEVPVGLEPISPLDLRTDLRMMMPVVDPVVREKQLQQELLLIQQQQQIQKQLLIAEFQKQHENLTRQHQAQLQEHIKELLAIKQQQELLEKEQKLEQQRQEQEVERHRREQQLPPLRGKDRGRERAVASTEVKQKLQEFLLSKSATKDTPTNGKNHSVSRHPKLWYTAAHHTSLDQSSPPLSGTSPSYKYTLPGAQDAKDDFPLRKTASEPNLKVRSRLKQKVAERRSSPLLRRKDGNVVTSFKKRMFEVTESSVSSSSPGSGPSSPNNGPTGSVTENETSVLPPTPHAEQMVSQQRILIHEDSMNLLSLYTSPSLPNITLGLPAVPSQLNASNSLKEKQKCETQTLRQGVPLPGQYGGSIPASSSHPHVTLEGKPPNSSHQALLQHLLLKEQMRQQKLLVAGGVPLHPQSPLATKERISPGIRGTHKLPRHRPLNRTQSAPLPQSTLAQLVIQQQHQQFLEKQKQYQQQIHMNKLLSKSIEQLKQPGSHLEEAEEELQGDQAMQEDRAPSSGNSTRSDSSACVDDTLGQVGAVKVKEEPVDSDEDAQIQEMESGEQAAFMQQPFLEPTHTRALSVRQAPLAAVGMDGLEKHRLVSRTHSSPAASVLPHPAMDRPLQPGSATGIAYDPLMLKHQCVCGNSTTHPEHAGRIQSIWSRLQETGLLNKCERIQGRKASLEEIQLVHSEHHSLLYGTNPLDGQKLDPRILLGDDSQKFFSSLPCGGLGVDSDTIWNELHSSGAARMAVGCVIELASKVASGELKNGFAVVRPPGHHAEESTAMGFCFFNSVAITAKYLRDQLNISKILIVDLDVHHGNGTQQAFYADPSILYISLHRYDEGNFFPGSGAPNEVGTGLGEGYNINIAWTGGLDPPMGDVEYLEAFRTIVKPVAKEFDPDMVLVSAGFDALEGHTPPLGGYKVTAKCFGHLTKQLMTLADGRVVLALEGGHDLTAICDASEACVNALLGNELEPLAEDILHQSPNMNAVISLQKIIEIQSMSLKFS

recombinant HDAC10 = target: T3, recombinant HDAC10 (Homo sapiens, UniProt Q969S8); experiment: Recombinant HDAC activity assay; type: biochemical
T3 sequence (Q969S8 1-669): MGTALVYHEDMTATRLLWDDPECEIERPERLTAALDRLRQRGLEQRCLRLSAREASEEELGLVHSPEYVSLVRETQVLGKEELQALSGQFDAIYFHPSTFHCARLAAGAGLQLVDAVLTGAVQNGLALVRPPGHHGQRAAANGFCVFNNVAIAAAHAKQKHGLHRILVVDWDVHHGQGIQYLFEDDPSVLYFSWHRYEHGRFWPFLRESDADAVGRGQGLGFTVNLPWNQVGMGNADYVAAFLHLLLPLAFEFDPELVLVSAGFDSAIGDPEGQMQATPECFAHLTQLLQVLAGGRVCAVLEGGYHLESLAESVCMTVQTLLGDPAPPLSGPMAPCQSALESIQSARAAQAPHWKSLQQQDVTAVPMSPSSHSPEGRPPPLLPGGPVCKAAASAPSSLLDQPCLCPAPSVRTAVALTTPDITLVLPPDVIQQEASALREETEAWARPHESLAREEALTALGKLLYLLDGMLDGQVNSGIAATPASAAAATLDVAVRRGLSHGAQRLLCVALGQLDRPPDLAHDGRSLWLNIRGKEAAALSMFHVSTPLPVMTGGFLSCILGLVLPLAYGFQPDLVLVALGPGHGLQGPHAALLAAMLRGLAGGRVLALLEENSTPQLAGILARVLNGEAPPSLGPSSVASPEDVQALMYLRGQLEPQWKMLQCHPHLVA

[1] = test system: HDAC activity in bovine cardiac tissue; experiment: Natural product library screen with class-selective HDAC substrates; type: biochemical; conditions: 2 hours treatment
Outline: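 The screen covered 131 natural compounds against bovine cardiac tissue lysate at 30 µg protein/well in PBS (pH 7.4 lysis buffer with Triton X-100 and NaCl). Test compound for 2 h, then separate class I, IIa or IIb fluorogenic acyl-lysine-AMC substrates for 2 h at 37 °C. Developer (Triton X-100, 3 µM TSA, 0.75 mg/ml trypsin) for 20 min; fluorescence read at 360/460 nm.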

H9c2 cells = experiment: Acetyl-H3K9/14 immunoblot of whole cell extract; type: cell-based, rat; conditions: H9c2 myocytes, 50 µM, 2 hours
Outline: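 H9c2 cells were grown in DMEM with 10% FBS and treated at 90% confluence for 2 h with test compound or DMSO, with TSA as positive control. Washed in ice-cold PBS, lysed in PBS pH 7.4 with 0.5% Triton X-100 and 300 mM NaCl plus inhibitors, sonicated and clarified. SDS-PAGE, nitrocellulose, acetyl-H3K9/14 and total H3 antibodies, chemiluminescence; densitometry; ANOVA with Tukey.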

Class IIb HDAC = experiment: HDAC activity assay, class IIb substrate, bovine heart tissue lysate; type: biochemical; conditions: 2 hours treatment
Outline: as §1

Class IIa HDAC = experiment: HDAC activity assay, class IIa substrate, bovine heart tissue lysate; type: biochemical; conditions: 2 hours treatment
Outline: as §1

recombinant HDAC6 = target: T4, recombinant HDAC6 (Homo sapiens, UniProt Q9UBN7); experiment: Recombinant HDAC activity assay; type: biochemical; conditions: recombinant protein incubated with 50 µM compound, 2 hrs
T4 sequence (Q9UBN7 1-1215): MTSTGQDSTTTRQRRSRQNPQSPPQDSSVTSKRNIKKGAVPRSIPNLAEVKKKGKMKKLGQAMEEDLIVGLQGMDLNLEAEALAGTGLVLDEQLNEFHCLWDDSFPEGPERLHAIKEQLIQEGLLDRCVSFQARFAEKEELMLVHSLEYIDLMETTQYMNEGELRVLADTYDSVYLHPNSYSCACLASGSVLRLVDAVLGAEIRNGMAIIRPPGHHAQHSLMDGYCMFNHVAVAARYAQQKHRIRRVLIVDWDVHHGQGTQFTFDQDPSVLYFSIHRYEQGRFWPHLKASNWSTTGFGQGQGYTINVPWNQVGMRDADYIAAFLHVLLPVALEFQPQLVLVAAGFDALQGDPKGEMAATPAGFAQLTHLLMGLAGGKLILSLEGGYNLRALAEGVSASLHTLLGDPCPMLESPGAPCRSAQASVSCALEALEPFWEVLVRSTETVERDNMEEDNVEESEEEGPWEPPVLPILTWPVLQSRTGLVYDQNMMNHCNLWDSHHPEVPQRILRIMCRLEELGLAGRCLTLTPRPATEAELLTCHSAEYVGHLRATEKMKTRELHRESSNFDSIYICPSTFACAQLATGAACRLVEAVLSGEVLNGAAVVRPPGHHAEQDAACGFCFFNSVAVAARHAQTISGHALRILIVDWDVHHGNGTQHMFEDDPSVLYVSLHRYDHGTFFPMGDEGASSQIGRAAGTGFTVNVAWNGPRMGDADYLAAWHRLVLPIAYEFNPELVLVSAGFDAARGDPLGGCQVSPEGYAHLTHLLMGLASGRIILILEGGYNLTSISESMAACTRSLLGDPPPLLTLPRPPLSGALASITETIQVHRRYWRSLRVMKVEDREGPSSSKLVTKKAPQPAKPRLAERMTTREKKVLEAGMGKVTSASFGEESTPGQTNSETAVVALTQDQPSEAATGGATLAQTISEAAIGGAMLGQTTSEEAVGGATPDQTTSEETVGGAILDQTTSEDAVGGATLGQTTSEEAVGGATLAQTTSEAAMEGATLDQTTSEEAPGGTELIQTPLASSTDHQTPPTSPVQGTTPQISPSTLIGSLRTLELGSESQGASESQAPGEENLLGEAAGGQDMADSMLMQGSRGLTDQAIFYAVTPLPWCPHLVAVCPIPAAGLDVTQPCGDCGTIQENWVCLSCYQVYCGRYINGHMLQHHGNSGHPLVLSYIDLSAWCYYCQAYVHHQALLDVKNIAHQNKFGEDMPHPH

[2] = recombinant protein incubated with 50 µM compound, 2 hrs

**Q.** Which results are given for `COc1cc2c(cc1OC)-c1cc3ccc(OC)c(OC)c3c[n+]1CC2` [Palmatine]?
**A.** class I HDAC activity, effect in words (Class I HDAC): only inhibit class I HDAC activity; % HDAC activity, Class I HDACs, 1 (recombinant HDAC1): 44.8%; % HDAC activity, Class I HDACs, 2 (recombinant HDAC2): 17.5%; % HDAC activity, Class I HDACs, 3 (recombinant HDAC3): 47.1%; % HDAC activity, Class I HDACs, 8 (recombinant HDAC8): 40.9%; % HDAC activity, Class IIa HDACs, 7 (recombinant HDAC7): -

**Q.** How did the remaining activity at 50 µM (recombinant HDAC1; 2 h, read-out: % HDAC activity, Class I HDACs, 1) turn out when `O=c1c(O)c(-c2ccc(O)c(O)c2)oc2cc(O)cc(O)c12` [Quercetin dihydrate] was run?
**A.** 72.7%

**Q.** And the remaining activity at 50 µM (recombinant HDAC3; 2 h, read-out: % HDAC activity, Class I HDACs, 3)?
**A.** 63.6%

**Q.** What about the remaining activity at 50 µM (recombinant HDAC8; 2 h, read-out: % HDAC activity, Class I HDACs, 8) of the same compound?
**A.** 64%

**Q.** And the remaining activity at 50 µM (recombinant HDAC4; 2 h, read-out: % HDAC activity, Class IIa HDACs, 4)?
**A.** 89.8%

**Q.** What about the remaining activity at 50 µM (recombinant HDAC5; 2 h, read-out: % HDAC activity, Class IIa HDACs, 5) of the same compound?
**A.** 78.2%

**Q.** And the “% HDAC activity, Class IIa HDACs, 7” value (recombinant HDAC7)?
**A.** -

**Q.** What about the remaining activity at 50 µM (recombinant HDAC9; 2 h, read-out: % HDAC activity, Class IIa HDACs, 9) of the same compound?
**A.** 70.8%

**Q.** And the remaining activity at 50 µM (recombinant HDAC10; 2 h, read-out: % HDAC activity, Class IIb HDACs, 10)?
**A.** 68%

**Q.** And the “catalytic HDAC activity across class I, IIa and IIb substrates, effect in words” value [1]?
**A.** dose-dependent pan-HDAC inhibition

**Q.** And the “acetylation of histone 3 on lysine 9/14 (Ac-H3 K9/14) via immunoblot” value (H9c2 cells)?
**A.** increased

**Q.** How did the “class IIb HDAC activity, effect in words” value (Class IIb HDAC) turn out when `CN1CCc2c(c3ccccc3n2Cc2ccc(C(=O)NO)cc2)C1` [TubA, Tubastatin A, reference compound] was run?
**A.** only inhibited class IIb HDAC activity

**Q.** How did the “class IIa HDAC activity, effect in words” value (Class IIa HDAC) turn out when DPAH was run?
**A.** only inhibited class IIa HDAC activity

**Q.** With Myricitrin as the compound, how does the “% HDAC activity, Class I HDACs, 1” value (recombinant HDAC1) read?
**A.** 75.1%

**Q.** What about the “% HDAC activity, Class I HDACs, 3” value (recombinant HDAC3) of the same compound?
**A.** 67.7%

**Q.** And the “% HDAC activity, Class I HDACs, 8” value (recombinant HDAC8)?
**A.** 65.4%

**Q.** And the “% HDAC activity, Class IIa HDACs, 4” value (recombinant HDAC4; [2])?
**A.** 93.5%

**Q.** And the “% HDAC activity, Class IIa HDACs, 5” value (recombinant HDAC5; [2])?
**A.** 68.3%

**Q.** What about the “% HDAC activity, Class IIa HDACs, 7” value (recombinant HDAC7) of the same compound?
**A.** -

**Q.** And the “% HDAC activity, Class IIa HDACs, 9” value (recombinant HDAC9; [2])?
**A.** 69.3%

**Q.** And the “% HDAC activity, Class IIb HDACs, 6” value (recombinant HDAC6)?
**A.** 87.2%

**Q.** What about the “% HDAC activity, Class IIb HDACs, 10” value (recombinant HDAC10; [2]) of the same compound?
**A.** 67.0%
